Screens deposited in PubChem BioAssay by The Scripps Research Institute Molecular Screening Center.
TCR CD3 inh = human TCR-CD3 binding inhibition | TAMRA-labeled TCR probe fluorescence, biochemical | inhibition, % at 9.4 µM | 360,000 compounds, 0.37% hits; in the data active = inhibition above about 19%;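 also: recombinant mutant TCR 2C K166C tagged with TAMRA read by polarization; 0% = receptor in buffer alone and 100% = receptor with positive control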
HTRA1 inhibitor = inhibitors of human serine peptidase HTRA1; Q92743; recombinant HTRA1, FP-rhodamine activity-based probe, fluorescence polarization; inhibition, % at 5.96 µM; 340,000 compounds, 0.5% hits; in the data active = inhibition above about 36%;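 also: 0% = enzyme with DMSO and 100% = wells lacking enzyme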
mABHD4 FP = inhibitors of mouse ABHD4; Q8VD66; purified mABHD4, FP-Rh probe fluorescence polarization; 370,000 compounds, 0.54% hits; AID 720543; inhibition, % at 8.92 µM;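 active = inhibition exceeding the mean over every tested compound plus 3 SD, cut at about 30% in these data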;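 also: 0% = plate median of compound wells and 100% = S159A mutant with DMSO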
Target sequence (Q8VD66 whole entry, looked up): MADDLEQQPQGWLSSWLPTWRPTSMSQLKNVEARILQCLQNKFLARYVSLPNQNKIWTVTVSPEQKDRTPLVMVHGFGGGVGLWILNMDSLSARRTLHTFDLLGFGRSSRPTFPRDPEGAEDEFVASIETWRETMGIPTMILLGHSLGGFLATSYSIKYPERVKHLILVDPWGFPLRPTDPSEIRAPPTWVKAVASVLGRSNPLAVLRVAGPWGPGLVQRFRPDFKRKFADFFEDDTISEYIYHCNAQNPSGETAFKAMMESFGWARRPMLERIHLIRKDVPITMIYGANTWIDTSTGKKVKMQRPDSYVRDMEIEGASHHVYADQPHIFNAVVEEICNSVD
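System: mouse ABHD4 enzyme, wild type / Medium: HEPES pH 7.0, NaCl, Pluronic buffer / Reagent: FP-Rh activity-based fluorescent probe / Control set: S159A mutant high control, sample median low control / Detection: fluorescence polarization with parallel and perpendicular emission, 525/598 nm / Schedule: 45 min + 60 min at 25 °C / Compound dosing: 8.92 µM, single dose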
PRMT1 FP inh = inhibitors of human PRMT1. inhibition, % at 2.79 µM. 370,000 compounds, 1.3% hits. Q99873. recombinant PRMT1, activity-based probe fluorescence polarization;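 active = inhibition above about 21% made by adding two undisclosed values, limit read from the data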
SIAE inh = human SIAE inhibition, primary screen; inhibition, % at 9.66 µM; SIAE FP-Rh probe binding, fluorescence polarization; Q9HAT2; AID 1053197; 370,000 compounds, 0.69% hits;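 active = inhibition above a cutoff: mean of compounds within the control limits plus 3 SD of those, cut at about 17% in these data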;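 also: 0% = plate median of compound wells and 100% = probe without SIAE protein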
PRMT1 confirm = PRMT1 (human) inhibition, FP confirmation. shares compounds with PRMT1 FP inh. recombinant His-PRMT1, activity-based probe fluorescence polarization. inhibition, % at 2.79 µM. 3,300 compounds, 42% hits. AID 687036;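 active = mean inhibition across replicates above the hit cutoff derived for the earlier primary screen, cut at about 22% in these data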
An asterisk follows results filed as active; . = not tested or not shown. The list is not random: actives were taken first. Their share in the collection is about 2.6%.

SMILES	TCR CD3 inh	HTRA1 inhibitor	mABHD4 FP	PRMT1 FP inh	SIAE inh	PRMT1 confirm
O=C(N/N=C/C=C/c1ccco1)c1cccnc1	8	12	13	39*	7	10
CC(C)CN1C(=O)C[C@]2(C(=O)N(C)c3ccc(NS(=O)(=O)c4ccc(F)cc4)cc32)C1c1ccccc1 (stereo not given in full)	.	.	1	-3	3	.
CCc1cc2c(=O)n(Cc3ccco3)c(SCC(=O)N3CCCc4ccccc43)nc2s1	-1	-52	1	46*	-1	10
Cc1ccc(SC[C@H](C)CN2CC[C@H](C)CCC2=O)cc1	-13	-9	4	2	-1	.
CC(=Nc1cccc(O)c1)c1sc2ccccc2c1O	2	2	-1	20	7	.
COc1ccc(S[C@]2(C(=O)N(C)C)CC(=O)N(C(=O)CCc3ccccc3)[C@@H]2c2ccc(OC)cc2)cc1	.	.	-5	12	-5	.
O=C(Nc1cccc(S(=O)(=O)N2CCOCC2)c1)c1cn(-c2ccccc2)nc1-c1ccccc1	10	-57	-25	-1	-137	.
CCCCn1cnc2cc(NCc3cccc(OC)c3O)ccc21	2	12	14	-1	1	.
COc1cc(C(c2nnnn2C(C)(C)C)N2CCN(c3nc4ccccc4s3)CC2)ccc1O (stereo not given)	1	-3	1	44*	-4	31*
O=C(CSCC(=O)Nc1ccccc1)N/N=C/c1c(O)ccc2ccccc12	7	34	8	0	9	.
Cc1cccc(N2C(=O)CC(N3CCC(c4nc5ccccc5[nH]4)CC3)C2=O)c1 (stereo not given)	4	-1	4	47*	-2	3
O=C(OCC(=O)c1ccco1)c1ccc2ncsc2c1	-9	1	-10	46*	-2	4
C[N+]1(C)[C@H]2CC[C@H]1CC(OC(=O)C(O)c1ccccc1)C2 (stereo not given in full)	.	.	2	3	2	.
CNc1ccc(S(=O)(=O)NCC(=O)NCCCc2ccccc2)cc1[N+](=O)[O-]	4	2	8	27*	5	34*
Cc1sc(NC(=O)c2sc3nc4c(C)cccc4cc3c2N)c(C#N)c1C	-16	-5	-16	31*	-14	0
O=C1Nc2ccccc2/C1=C/c1ccc([N+](=O)[O-])cc1	4	1	3	4	0	.
COC(=O)[C@]12C[C@H](CC(=O)NCc3ccc(C)o3)C(=O)N(CCC3=CCCCC3)C1=C[C@H](C1CCCC1)O[C@@H]2C	.	.	4	10	2	.
CCOC(=O)N(C)OC(=O)Nc1ccc(Cl)c(Cl)c1	-5	-18	-6	35*	-7	36*
O=C(O)CN1C(=O)S/C(=C\c2ccc3c(c2)OCO3)C1=O	7	-2	2	33*	3	4
COc1cccc(N2CCN(C(=O)COc3cc(=O)n(C)c4ccccc34)CC2)c1	.	.	-6	1	-4	.
CC(=O)Nc1ccc(SC(Sc2ccc(NC(C)=O)cc2)c2ccccc2)cc1	-5	-40	-40	29*	-17	22*
NS(=O)(=O)c1ccc(CCNC2CC(=O)N(CCc3ccccc3)C2=O)cc1 (stereo not given)	-1	12	9	34*	3	-3
Cn1c(Cc2ccccc2)nnc1SCC(=O)NC1CCCC1	2	4	-1	-1	-2	.
C[C@@H]1COc2cccc(NCCO)c2S(=O)(=O)N1	-1	.	5	-3	1	.
COc1cc(N=c2ssnc2Cl)cc(OC)c1	-2	22	16	63*	4	92*
SMILES	TCR CD3 inh	HTRA1 inhibitor	mABHD4 FP	PRMT1 FP inh	SIAE inh	PRMT1 confirm
COc1ccc(C(=O)OCCN(C)C2CN(Cc3cn(Cc4ccccc4Cl)nn3)S(=O)(=O)C2)cc1OC (stereo not given)	.	.	5	2	2	.
Cc1c(Cl)cccc1NC(=O)CSc1sc2c(O)cc(=O)[nH]c2c1C#N	2	-39	-11	1	-17	.
COc1ccccc1NS(=O)(=O)c1cc(NC(=O)c2sccc2C)ccc1N1CCCC1	7	-18	-19	66*	-8	84*
C/C=C\C=C/C(=O)Nc1cccc(C2=NOC3(C2)C[C@H](C(N)=O)N(C(=O)Cc2ccc([N+](=O)[O-])cc2)C3)c1 (stereo not given in full)	2	-14	-5	42*	-20	52*
O=C(COC(=O)c1cc(-c2ccco2)nc2ccccc12)NCc1ccccc1	-1	-15	-2	36*	-2	9
Cc1ccc(C(=O)/C=C\C(=O)c2ccc(C)cc2)cc1	0	-1	1	40*	0	57*
COc1cc(C)ccc1C(=O)N1CCC(Oc2cccnc2)CC1	.	.	8	1	4	.
CC(C)(C)c1ccc(C(=O)CC(Sc2ccc(Cl)cc2)C(=O)O)cc1 (stereo not given)	5	-10	0	73*	1	85*
CC(C)=CCC/C(C)=C/CN1C(=O)N(c2ccc(F)cc2)[C@H]2C[C@@H](c3ccccc3)[C@@H](C)[C@@H](C(=O)N3CCOCC3)C[C@H]21	-4	.	-2	1	-2	.
O=C(NCc1ccc(C(F)(F)F)cc1)c1ccc(-c2ccc(F)c(F)c2)c2ccoc12	-6	.	-17	4	-17	.
CCCCC(=O)Nc1ccc(C(=O)NCC2COc3ccccc3O2)cc1 (stereo not given)	.	.	-5	0	-3	.
N#Cc1cc2c(=O)n3ccccc3nc2n(Cc2ccco2)c1=NC(=O)c1ccco1	3	-1	4	32*	-5	2
COc1ccc(NC(=S)NC(NC(=O)/C=C/c2ccccc2)C(Cl)(Cl)Cl)cc1 (stereo not given)	-3	-24	3	0	-23	.
Nc1n[nH]c(=S)n1/N=C1/C(=O)Nc2ccccc21	-3	7	-4	43*	-2	40*
COc1ccc(N2C(=O)CC(NCc3ccc(F)cc3)C2=O)cc1 (stereo not given)	2	4	5	66*	-3	2
COc1ccc(C=Nn2c(-c3n[nH]c4c3CCC4)n[nH]c2=S)cc1OCc1ccccc1	.	.	1	20	5	.
Cc1ccc(S(=O)(=O)N2CCCc3nc(-c4ccccc4)ccc32)cc1	9	.	-10	-1	0	.
CCOC(=O)C1=C(C)N=c2s/c(=C\c3ccc(OCC(=O)O)cc3)c(=O)n2C1c1ccccc1 (stereo not given)	4	-24	-36	34*	-17	9
NC(=O)/C(=C\c1ccco1)NC(=O)c1ccco1	-3	5	8	20	14	.
CC(C)(C)N(Cc1cn(Cc2ccccc2)nn1)S(=O)(=O)c1ccc(N2CCCC2)cc1Br	.	.	-4	-3	4	.
CC(C)c1nnc(N2C(=O)C(O)=C(C(=O)c3cccs3)C2c2ccccc2)s1 (stereo not given)	-5	-10	-23	79*	-21	76*
C[C@H](O)[C@@H]1CN2CCc3c([nH]c4ccccc34)[C@@H]2C[C@@H]1N(C)C(=S)NCCc1ccccc1	-4	.	2	49*	2	11
CN(CC(=O)Nc1c(Cl)cccc1Cl)C(=O)CCC(=O)c1ccccc1	-3	0	-9	-3	3	.
O=C(CSc1nnc(-c2ccco2)n1Cc1ccco1)c1ccc([N+](=O)[O-])cc1	.	.	10	-1	3	.
CN1CCc2c(sc(/N=C/c3ccco3)c2C(N)=O)C1	0	-5	-1	25*	-12	6
O=C(Cc1ccc(S(=O)(=O)N2CCOCC2)s1)Nc1nc2c(s1)CCCC2	-5	-6	9	29*	5	4
ClC(Cl)(c1nnnn1-c1ccccc1)c1nnnn1-c1ccccc1	13	4	-4	90*	-2	91*
